Experiments:
[1] = Solvolytic stability in McIlvaine buffer pH 4.0 by NMR; format: physicochemical; conditions: McIlvaine buffer pH 4.0, room temperature, 24 h, 1H NMR
[2] = biological target: GAA (Homo sapiens, UniProt P10253); test: Competitive ABPP against probe 13 in fibroblast lysates, pH 4; format: biochemical; conditions: pH 4, preincubation 15, 30 or 60 min
Outline: (§1)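 Human normal dermal fibroblast homogenate (17.6 μg total protein) in 150 mM McIlvaine buffer for 5 min on ice, at pH 4 for GAA and pH 7 for GANAB. Exposed to test compound for 15, 30 or 60 min at 37 °C, then labeled with Cy5 aziridine probe 13 for 30 min at 37 °C. Denatured at 98 °C, 10% SDS–PAGE, Cy5 in-gel fluorescence scan.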

[3] = biological target: T1, human β-glucosidase GBA1 (Homo sapiens, UniProt P04062, R534H); test: In vitro apparent IC50, recombinant GBA1; format: biochemical
T1 sequence (P04062 40-536 R534H): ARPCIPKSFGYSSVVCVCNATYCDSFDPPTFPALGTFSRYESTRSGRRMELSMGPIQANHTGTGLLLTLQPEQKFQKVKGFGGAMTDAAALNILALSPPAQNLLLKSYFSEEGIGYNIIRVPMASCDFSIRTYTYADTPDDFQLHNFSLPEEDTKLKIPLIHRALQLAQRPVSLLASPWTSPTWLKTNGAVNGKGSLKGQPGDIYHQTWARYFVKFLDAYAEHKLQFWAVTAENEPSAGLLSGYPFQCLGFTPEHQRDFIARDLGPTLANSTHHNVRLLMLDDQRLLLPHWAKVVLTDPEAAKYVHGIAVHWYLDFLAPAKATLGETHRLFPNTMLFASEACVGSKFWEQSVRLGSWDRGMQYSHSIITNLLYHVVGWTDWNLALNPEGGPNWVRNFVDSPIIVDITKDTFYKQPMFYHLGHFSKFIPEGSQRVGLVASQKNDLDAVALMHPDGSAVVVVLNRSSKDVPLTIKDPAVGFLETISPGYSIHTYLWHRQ
Outline: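 Recombinant human GBA1 (Cerezyme) preincubated with a range of test compound concentrations for 30 min at 37 °C, then added to 4-MU-Glc substrate mixture to measure residual activity. Reaction quenched with 1 M NaOH–glycine (pH 10.3); 4-MU fluorescence read at λEX 366 / λEM 445 nm. Apparent IC50 is the mean of three technical replicates.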

[4] = biological target: sucrase-isomaltase (SIS) (Mus musculus, UniProt B5THE3); test: Competitive ABPP against probe 13 in mouse gastrointestinal lysate; format: biochemical; conditions: mouse intestine lysate, 1 h at 37 °C
Outline: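 Mixed mouse duodenum, jejunum and ileum homogenates were made in 25 mM potassium phosphate pH 6.5 with protease inhibitors (40 μg protein). Held 5 min on ice in McIlvaine buffer pH 4 or 7. Incubated 1 h at 37 °C with test compound (final 150 to 0.005 μM, plus 0), then probe 13 for 30 min at 37 °C. Boiled in Laemmli buffer, 10% SDS–PAGE, Cy5 fluorescence scan.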

[5] = biological target: T2, GANAB (Homo sapiens, UniProt Q14697); test: Competitive ABPP against probe 13 in fibroblast lysates, pH 7; format: biochemical; conditions: pH 7, preincubation 15, 30 or 60 min
T2 sequence (Q14697 29-944): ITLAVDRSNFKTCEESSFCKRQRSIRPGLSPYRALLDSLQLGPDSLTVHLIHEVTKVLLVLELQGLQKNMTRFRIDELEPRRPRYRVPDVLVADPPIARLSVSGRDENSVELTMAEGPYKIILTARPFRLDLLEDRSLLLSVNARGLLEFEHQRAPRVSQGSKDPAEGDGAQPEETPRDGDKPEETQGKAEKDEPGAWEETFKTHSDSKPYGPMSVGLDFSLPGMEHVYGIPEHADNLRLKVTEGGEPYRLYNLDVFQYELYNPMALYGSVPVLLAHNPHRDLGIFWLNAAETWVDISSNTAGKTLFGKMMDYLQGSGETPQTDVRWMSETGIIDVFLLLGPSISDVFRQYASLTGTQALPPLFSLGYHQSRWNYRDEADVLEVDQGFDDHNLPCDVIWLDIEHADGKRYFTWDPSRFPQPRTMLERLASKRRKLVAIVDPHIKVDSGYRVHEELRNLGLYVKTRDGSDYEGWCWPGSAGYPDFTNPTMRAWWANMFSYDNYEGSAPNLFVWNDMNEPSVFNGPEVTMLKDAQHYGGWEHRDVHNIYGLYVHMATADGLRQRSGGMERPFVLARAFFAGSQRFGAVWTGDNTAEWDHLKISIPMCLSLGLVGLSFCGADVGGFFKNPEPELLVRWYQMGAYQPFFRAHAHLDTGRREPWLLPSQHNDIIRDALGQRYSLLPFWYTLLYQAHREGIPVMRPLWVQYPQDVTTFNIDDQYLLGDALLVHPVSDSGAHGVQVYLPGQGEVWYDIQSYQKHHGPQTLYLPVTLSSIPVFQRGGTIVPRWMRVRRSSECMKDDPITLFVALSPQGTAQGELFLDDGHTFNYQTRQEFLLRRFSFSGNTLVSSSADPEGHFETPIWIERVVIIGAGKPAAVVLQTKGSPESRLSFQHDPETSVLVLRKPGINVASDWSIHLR
T2 sequence (P14314 15-528 partner): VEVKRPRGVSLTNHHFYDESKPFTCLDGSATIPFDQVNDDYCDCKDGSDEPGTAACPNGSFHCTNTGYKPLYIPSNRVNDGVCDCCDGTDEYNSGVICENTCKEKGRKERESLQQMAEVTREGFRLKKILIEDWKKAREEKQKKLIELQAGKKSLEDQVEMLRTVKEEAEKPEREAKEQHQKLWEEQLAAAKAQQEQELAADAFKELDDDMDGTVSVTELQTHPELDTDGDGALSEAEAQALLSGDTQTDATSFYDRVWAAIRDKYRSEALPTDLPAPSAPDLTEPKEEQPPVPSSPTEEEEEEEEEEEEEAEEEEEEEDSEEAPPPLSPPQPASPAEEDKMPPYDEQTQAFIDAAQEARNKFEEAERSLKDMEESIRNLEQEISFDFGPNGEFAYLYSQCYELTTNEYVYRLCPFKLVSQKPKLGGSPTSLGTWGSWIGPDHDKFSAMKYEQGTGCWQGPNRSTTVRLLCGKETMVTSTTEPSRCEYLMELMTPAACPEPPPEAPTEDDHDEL
Outline: as §1

Sequence of sucrase-isomaltase (SIS) (B5THE3 1-1818): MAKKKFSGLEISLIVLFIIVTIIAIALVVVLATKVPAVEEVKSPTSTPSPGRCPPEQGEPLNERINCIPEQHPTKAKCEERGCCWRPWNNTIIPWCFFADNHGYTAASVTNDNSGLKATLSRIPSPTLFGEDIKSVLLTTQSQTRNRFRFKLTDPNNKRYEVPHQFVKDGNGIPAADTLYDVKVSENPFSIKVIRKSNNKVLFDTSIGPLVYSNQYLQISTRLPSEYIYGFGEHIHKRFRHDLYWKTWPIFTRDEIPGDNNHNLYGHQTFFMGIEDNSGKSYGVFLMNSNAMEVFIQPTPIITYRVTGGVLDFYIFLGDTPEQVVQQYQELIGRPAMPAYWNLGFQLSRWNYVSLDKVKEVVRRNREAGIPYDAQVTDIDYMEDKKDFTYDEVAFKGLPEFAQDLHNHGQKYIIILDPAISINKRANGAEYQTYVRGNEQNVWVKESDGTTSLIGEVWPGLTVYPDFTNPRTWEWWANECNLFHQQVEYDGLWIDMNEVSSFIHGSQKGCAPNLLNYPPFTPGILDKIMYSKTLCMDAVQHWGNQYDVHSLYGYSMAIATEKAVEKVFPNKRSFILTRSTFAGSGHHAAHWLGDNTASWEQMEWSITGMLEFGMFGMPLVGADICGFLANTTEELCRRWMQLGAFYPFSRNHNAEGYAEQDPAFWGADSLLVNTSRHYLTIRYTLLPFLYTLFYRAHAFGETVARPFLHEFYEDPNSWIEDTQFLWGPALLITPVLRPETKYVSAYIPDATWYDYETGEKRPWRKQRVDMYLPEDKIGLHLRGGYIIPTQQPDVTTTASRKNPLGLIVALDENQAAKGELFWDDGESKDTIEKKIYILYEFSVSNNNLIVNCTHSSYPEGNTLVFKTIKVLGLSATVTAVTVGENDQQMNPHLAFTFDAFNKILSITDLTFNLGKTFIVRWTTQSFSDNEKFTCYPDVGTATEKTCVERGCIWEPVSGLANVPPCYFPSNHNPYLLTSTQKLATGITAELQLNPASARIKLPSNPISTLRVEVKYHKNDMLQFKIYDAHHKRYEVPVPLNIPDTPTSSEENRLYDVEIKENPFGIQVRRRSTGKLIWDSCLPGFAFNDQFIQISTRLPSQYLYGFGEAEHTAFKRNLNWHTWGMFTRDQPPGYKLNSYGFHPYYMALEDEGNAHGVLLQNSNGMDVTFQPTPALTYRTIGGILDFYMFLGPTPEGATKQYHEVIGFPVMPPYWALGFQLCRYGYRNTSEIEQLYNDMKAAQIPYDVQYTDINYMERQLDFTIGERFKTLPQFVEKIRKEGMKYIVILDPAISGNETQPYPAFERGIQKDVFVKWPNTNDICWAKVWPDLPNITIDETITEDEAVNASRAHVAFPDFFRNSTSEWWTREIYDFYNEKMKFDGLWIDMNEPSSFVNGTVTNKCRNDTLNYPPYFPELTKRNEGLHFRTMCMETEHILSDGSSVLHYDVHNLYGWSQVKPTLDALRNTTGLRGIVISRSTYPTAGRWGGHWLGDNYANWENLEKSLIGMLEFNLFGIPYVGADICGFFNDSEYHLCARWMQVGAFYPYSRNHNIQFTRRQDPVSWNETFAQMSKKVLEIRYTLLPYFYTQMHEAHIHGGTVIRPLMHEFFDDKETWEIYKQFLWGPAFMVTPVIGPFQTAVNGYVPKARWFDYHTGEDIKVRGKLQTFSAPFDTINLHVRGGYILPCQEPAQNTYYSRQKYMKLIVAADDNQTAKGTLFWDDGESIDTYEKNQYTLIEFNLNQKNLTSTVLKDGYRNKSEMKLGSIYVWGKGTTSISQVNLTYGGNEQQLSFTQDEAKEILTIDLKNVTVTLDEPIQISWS

solvolytic stability (spontaneous hydrolysis) [1]: no spontaneous hydrolysis
inhibition of probe 13 labeling of GAA [2]: time dependent inhibition
IC50 [3]: > 100 µM
inhibition of probe 13 labeling of SIS [4]: inhibited
inhibition of probe 13 labeling of GANAB [5]: time dependent inhibition
SMILES: O=S1(=O)O[C@@H]2[C@H](O)[C@@H](O)[C@H](O)[C@@H](CO)[C@@H]2O1 [Compound 5, 1,6-epi-cyclophellitol cyclosulfate]
